# Measured values from the RNAGym collection of RNA variant scans (doi:10.1126/science.aae0568).
# Variants at the floor of the assay were thinned out.
# B1: tRNA (parent)
# chain: GUUCCGUUGGCGUAAUGGUAACGCGUCUCCCUCCUAAGGAGAAGACUGCGGGUUCGAGUCCCGUACGGAACG
# Variants of: B1
# Assay: yeast fitness relative to wild type (ratio to wild type); higher = fitter; tRNA-Arg(CCU), competitive growth, 37 C, YPD
# How it was run: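 Changes in genotype frequencies gave Darwinian fitness relative to wild type. Frequencies were read by 100-nucleotide paired-end sequencing of gene amplicons before and after pooled Saccharomyces cerevisiae strains, carrying tRNA-Arg(CCU) gene variants at the native locus, were competed in YPD at 37°C for 24 hours in six replicates. A genotype was kept only with ≥ 100 starting reads, and estimates < 0.5 were set to 0.5.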
row,Variant,yeast fitness
1,U7G C34U,0.588
2,U7G A36U A70U,0.544
3,U7G A14G U59A,0.542
4,U7G C11U G12C C33U U64A G68C,≤ 0.5
5,U7G C27U C33U,≤ 0.5
6,U7G C11G C30G G41C,≤ 0.5
7,U7G C27G U32C U35C A36G U53A G56A,≤ 0.5
8,U7C U35C G52A,≤ 0.5
9,U7G U32C C46G,0.62
10,U7G C27U C33U G50C U53A A57U A65U,≤ 0.5
11,U7G A15C C24U U32C A43G G51A U54C G67C,≤ 0.5
12,U7G G39A C55U U59G G68C,≤ 0.5
13,U7G C29A C30A U54A A57G U64A,0.561
14,U7G A43U U64C,0.546
15,U7G A15C A45C,0.565
16,U8A A15G C27A G67A,≤ 0.5
17,U7G A20G A21G G38C G50C,≤ 0.5
18,U7G A40U A69C,0.731
19,U7G C60A A70C,0.551
20,U7G C11G U32A U53G,≤ 0.5
21,U7G U13C A37U,≤ 0.5
22,U7G G56C C60U G67C,≤ 0.5
23,U7G C29U C31U G38C,≤ 0.5
24,U7G C30G,0.509

row,Variant,yeast fitness
1,U7G C30U,0.895
2,U7G C30A,0.721
3,U7G C22U C24U U53A,≤ 0.5
4,U8A A14U,0.534
5,U8A A40U,0.707
6,U7G C27G U28G G52C G58C A65U A70C,≤ 0.5
7,U7G A57G G68U,≤ 0.5
8,U7G A20G U47A C61A,0.597
9,U7G A37U A65G,0.699
10,U7G G10C C22G C55A,≤ 0.5
11,U7G U8A U32C G51C C60U C61U C62U,0.599
12,U8A A15G C27A U47G G68U,≤ 0.5
13,U7G G63A,0.888
14,U7G G25C A40U,0.556
15,U7G C24G,0.619
16,U8A A15C U26A C33A C61A U64A,≤ 0.5
17,U8A A15C G18C,0.575
18,U8A A14C C31A G41C C49A G56A,0.668
19,U7G A20G A70G,0.615
20,U7G A37G C49A,≤ 0.5
21,U7G C30U G38A G50A G68C,≤ 0.5
22,U7C U47G U59A C66A A70C,≤ 0.5
23,U7G C22U C49G G50C,0.512
24,U7G G25A,0.799

row,Variant,yeast fitness
1,U7G G63A A65G,0.828
2,U8A A15C A21U,≤ 0.5
3,U7G C34A A36U G52A C60A,≤ 0.5
4,U7G A36C G41A U53C,≤ 0.5
5,U8A A36U,0.559
6,U7G C27A A40U,≤ 0.5
7,U7G A70C,0.972
8,U7G C61U,0.78
9,U8A A14G C24G G56A,≤ 0.5
10,U7G A43G C60U C62U A70C,≤ 0.5
11,U7G C11G,0.692
12,U7G C11U,0.807
13,U7G G41A G48A,0.911
14,U7G A36C G67A,≤ 0.5
15,U8A A20U G56A G67A,≤ 0.5
16,U7C U47C U64G G68C,≤ 0.5
17,U7G C11G C34U G41A C60A C61U G63C C66U,≤ 0.5
18,U7G A21C G56A,≤ 0.5
19,U7G A15C G44A,≤ 0.5
20,U7G U8G A70U,≤ 0.5
21,U7G G39C A70U,0.553
22,U7G G9A C30G G51C,≤ 0.5
23,U7C U32C G58A A70C,≤ 0.5
24,U7G G23A A36U G39C,≤ 0.5

row,Variant,yeast fitness
1,U8A A37C A43U,0.541
2,U7G A43U A65C,1
3,U7G C11G C34U G41A A70U,≤ 0.5
4,U7C U64A G68U,≤ 0.5
5,U8A A21G C24A C30A A45U C49A,0.765
6,U7G G68A,0.821
7,U8A A21U C27G C30A,≤ 0.5
8,U7G C29G C30U C46U,0.534
9,U7G C27G U28G G67A,0.547
10,U7G A57G C60U,0.62
11,U7G U28G,0.635
12,U7C U64G,0.809
13,U7C U47G G68U,≤ 0.5
14,U7G A15G U19C A21G G41A C55A G63C,≤ 0.5
15,U7G U59C,0.871
16,U7C U59A,0.765
17,U7G A40C,0.807
18,U7G A21C G44C C66U,≤ 0.5
19,U7G U26C A42U C46U C66U,≤ 0.5
20,U7G G52A,0.723
21,U8A A15U,0.587
22,U8A A15G,0.665
23,U8A A15C,0.631
24,U7G A45U C55A,≤ 0.5

row,Variant,yeast fitness
1,U7G G41C C49G U59G G63A C66U,≤ 0.5
2,U7C U53A,0.655
3,U8A A15U C27G A36G G38U,≤ 0.5
4,U7G G18C,0.686
5,U8A A40G C49G U54A C55A,≤ 0.5
6,U8A A15U A21G C34A A37G,0.51
7,U7G A43U C46A,0.603
8,U7G C11U C60A,≤ 0.5
9,U7G A65C,0.998
10,U7G C49A,0.665
11,U7G C29G U35C C46U,≤ 0.5
12,U7G A45G A65C C66A,1.03
13,U7G C30U G38A,0.591
14,U7G C11G C34U G41A A65C,≤ 0.5
15,U7G C11G C34U G41A A65G,≤ 0.5
16,U7G A36U C60U,≤ 0.5
17,U8A A14U G17A G25A,≤ 0.5
18,U7G C46A C61G A69G,≤ 0.5
19,U7G A15C A21C U28A G51A C60U C62U,0.653
20,U7G U13C A57U,≤ 0.5
21,U7G C27G U28G C66U,≤ 0.5
22,U7C U32C,0.776
23,U7G C33A A69G,0.598
24,U7C U47C C62G,≤ 0.5

row,Variant,yeast fitness
1,U7C U28A G67A,0.528
2,U7G C29A,0.649
3,U8A A37G A42U U54C,≤ 0.5
4,U7G A43C G58C,0.648
5,U7G C61U C66A,0.626
6,U7G C11G C34U C49U U59C C62G,≤ 0.5
7,U8A A37C U53C,0.545
8,U8A A36U G39A C66U,≤ 0.5
9,U8A A20C A42U,≤ 0.5
10,U7G A15C G38C,≤ 0.5
11,U7G U28G C34U G38A,≤ 0.5
12,U7G C49U A57U,≤ 0.5
13,U7G C34A G44C G51A C62A,≤ 0.5
14,U8A A14C C31A G41C G63U U64A,0.776
15,U7G C22U C49G G50C C66A,≤ 0.5
16,U7C U47C,0.895
17,U8A A15U A20C A45G,≤ 0.5
18,U7G A37U C46G,≤ 0.5
19,U7G C29U A36U,≤ 0.5
20,U7G C27U C49U,0.59
21,U7G U26G C33G U59A U64C,0.502
22,U7G G12C A14C A15G A37C A57U,≤ 0.5
23,U7G C49A C61U G67C,≤ 0.5
24,U8A A14G A20U G63C C66G,≤ 0.5

row,Variant,yeast fitness
1,U7G A15C U16A C33G A69C,≤ 0.5
2,U8A A36G G67C,≤ 0.5
3,U7G A42C C62U,0.651
4,U7G A21C A42U C66U,≤ 0.5
5,U7G A15C U16A C33G A37C C49A C61U A70U,≤ 0.5
6,U7G U59G A69C,≤ 0.5
7,U7G C66A,0.573
8,U7G C66U,0.893
9,U7G A20C,0.651
10,U7G A20G,0.872
11,U7G U13A A69U,0.629
12,U7G G10A C27U G68A,≤ 0.5
13,U8A A40G A42U A45U U59G G68A,≤ 0.5
14,U7C U26G A36C G50C,0.781
15,U8A A14C G17C C24U A45U G67C,≤ 0.5
16,U7G U32A C61G,≤ 0.5
17,U7G C11G A21G C34U G41A,≤ 0.5
18,U8A A36C C62A,≤ 0.5
19,U7G G10C C33U C60G G67A,≤ 0.5
20,U7G U13C A36U G50C U54C,≤ 0.5
21,U7G C30A C55A,≤ 0.5
22,U7G U59C A69U,0.717
23,U7G G10C C22G,≤ 0.5
